Compound activity as filed in PubChem.
The list is not random: actives were taken first. Their share in the collection is about 1.8%.
CHRM5 agonist: agonists of human muscarinic M5 receptor (CHRM5) | CHO-K1 hM5 cells, Fluo-8 calcium fluorescence; 0% DMSO wells, 100% maximal acetylcholine response | activation, % at 3 µM | 360,000 tested, 0.19% active;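 active = activation above the run's mean over test compounds plus 3 SD, cut at about 23% in these data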;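 also: signal is peak over basal fluorescence ratio across the kinetic read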
CHRM5 antagonist: antagonists of human muscarinic M5 receptor (CHRM5) | P08912 | AID 624040 | inhibition, % at 3 µM | 360,000 tested, 0.59% active | CHO-hM5 cells, Fluo-8 calcium fluorescence, ACh EC80;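 active = inhibition above a per-plate cutoff, the mean of that plate's test compounds plus 3 SD, cut at about 27% in these data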
M4 ag: agonists of human muscarinic M4 receptor (CHRM4); P08173; CHO-K1 hM4/Gqi5, Fluo-8 calcium fluorescence; vehicle 0%, full acetylcholine response 100%; activation, % at 3 µM; 360,000 tested, 0.14% active;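 active = activation above the run mean over all test wells plus 3 SD, cut at about 32% in these data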;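 also: peak over basal fluorescence ratio per well then scaled between controls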
Target sequence (P08173 whole entry, looked up): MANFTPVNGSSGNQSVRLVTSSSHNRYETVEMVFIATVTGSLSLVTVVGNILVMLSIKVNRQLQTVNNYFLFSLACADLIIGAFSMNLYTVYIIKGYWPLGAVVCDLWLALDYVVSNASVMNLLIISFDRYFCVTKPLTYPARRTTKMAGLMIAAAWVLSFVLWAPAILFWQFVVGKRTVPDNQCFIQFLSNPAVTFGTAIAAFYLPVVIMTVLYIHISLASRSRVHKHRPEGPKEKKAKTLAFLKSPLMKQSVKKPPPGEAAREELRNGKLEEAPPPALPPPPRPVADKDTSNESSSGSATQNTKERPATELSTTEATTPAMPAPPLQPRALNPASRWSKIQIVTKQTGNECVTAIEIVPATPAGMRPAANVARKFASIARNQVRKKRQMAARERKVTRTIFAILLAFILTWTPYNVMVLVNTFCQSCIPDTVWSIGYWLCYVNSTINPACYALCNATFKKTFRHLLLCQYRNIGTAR
M4 antag: blocks acetylcholine activation of human M4 receptor. P08173. CHO-hM4 cells, ACh EC80, Fluo-8 calcium fluorescence. inhibition, % at 3 µM. 360,000 tested, 0.73% active;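 active = inhibition above its plate's cutoff, the mean inhibition of sample wells plus 3 SD, cut at about 27% in these data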
M5 PAM: CHRM5 positive allosteric modulation; activation, % at 3 µM; 360,000 tested, 0.3% active; CHO-K1 hM5, Fluo-8 calcium, ACh EC20 PAM; 0% = ACh EC20, 100% = ACh EC100; AID 624038;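 active = activation above the run cutoff, the mean activation of all test compounds plus 3 SD, cut at about 18% in these data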
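Assay system – human M5 receptor in CHO-K1 cells · Read-out – % activation, ACh-normalized · Technique – Fluo-8 calcium fluorescence · Dosing – single-point, 3 µM nominal · Incubation – Fluo-8 loading 80 min at 37 °C plus 30 min room temperature · Repeats – singlicate, one well per test compound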
M4 PAM: positive allosteric modulators of human muscarinic M4 receptor; activation, % at 3 µM; AID 624126; CHO-K1 hM4/Gqi5, Fluo-8 calcium fluorescence, ACh EC20; 0% = ACh EC20, 100% = maximal ACh; 360,000 tested, 0.4% active; P08173;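 active = activation above its plate's cutoff, the mean activation of sample wells plus 3 SD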
Large screens that a line does not name were inactive; ! = not confirmed by another sample.

CC(C)(C)NS(=O)(=O)c1ccc(NC(=O)Cc2ccccc2[N+](=O)[O-])cc1	M4 PAM 20
CN1C(=O)N(c2ccc(Cl)cc2)C(C)(O)CC1(C)C (stereo not given)	M5 PAM 25
O=C(O)Cc1cn(Cc2cccc(Cl)c2)c2ccccc12	M4 PAM 26
O=C(NC1CCCC1)C(c1ccccc1)n1c(Cc2cc(F)cc(F)c2)nc2ccccc21 (stereo not given)	none
CCOC(=O)C1=C(N)Oc2c(oc(CO)cc2=O)C1c1ccc(Cl)cc1 (stereo not given)	M5 PAM 18
CCCCn1nnc(NC(=O)CC23CC4CC(CC(C4)C2)C3)n1	M4 PAM 15
CCCn1cnnc1CNC(=O)[C@H]1O[C@@H](n2ccc(N)nc2=O)[C@H](O)[C@@H]1O	none
Cc1nn(CC(=O)NCCN2CCCCC2C)c(=O)c2cc(-c3ccccc3)nn12 (stereo not given)	M5 PAM 31.6
Cc1ccc(OCC(=O)OCC(=O)NC2CC2)cc1C	none
O=C(NCCc1ccc(O)cc1)c1[nH]c(C(F)(F)F)nc1-c1ccccc1	none
O=C(c1ccc(-c2ccc(Cl)cc2Cl)o1)N1CCOCC1	none
O=S(=O)(/N=S1/CC=CCN1S(=O)(=O)c1ccccc1)c1ccccc1 (stereo not given)	CHRM5 agonist 25.6
Cc1ccc(C(c2sc3nc(C)nn3c2O)N2CC(C)OC(C)C2)cc1 (stereo not given)	none
COc1ccc(-n2nc3c(c2NC(=O)COc2ccccc2OC)CS(=O)(=O)C3)cc1	none
COc1ccccc1N1CCN(c2nc(-c3ccccc3)cc(C(F)(F)F)n2)CC1	M5 PAM 27
CC(C)C(=O)N1CCCC1(C)C(=O)Nc1ccc(-n2cccc2)cc1 (stereo not given)	none
O=C(/C(=C/c1ccc(Cl)cc1)c1nc2ccccc2[nH]1)c1ccccc1	M4 antag 38.2
Clc1cccc(Oc2cnc3ccccc3n2)c1	M4 PAM 30
CCC(C)CCN1C(N(C)C)=NC[C@@H]1C (stereo not given in full)	M4 antag 39
COc1cc(C2CC(=O)Nc3ccccc3S2)cc(OC)c1OC (stereo not given)	M4 antag 35
Cc1cc(=O)n2nc(N3CCCC(C(=O)NCCCN4CCc5ccccc5C4)C3)sc2n1 (stereo not given)	M4 antag 28.1
COc1ccc(N2CC(C(=O)N3CCN(c4ccccc4F)CC3)CC2=O)cc1 (stereo not given)	none
COc1ccc([N+](=O)[O-])c(S(=O)(=O)c2ccc(Cl)cc2)n1	none
CN(C)c1ccc(C=Cc2nccc3ccccc23)cc1	CHRM5 agonist 29, CHRM5 antagonist 29, M4 ag 36
CCN(CCCNC(=O)CC(C(=O)N1CCc2ccccc21)n1ccnc1)c1cccc(C)c1 (stereo not given)	none
COc1ccc(CCNC(=O)COC(=O)c2cc(S(=O)(=O)NCc3ccccc3)ccc2O)cc1OC	M4 PAM 32
CC1=C(C(=O)N(C(C)C)C(C)C)CC(CC(=O)NCc2cccc3ccccc23)C(=O)N1Cc1ccc(F)cc1 (stereo not given)	none
Cc1ccc(/C=C2\SC(N3CCN(C(c4ccccc4)c4ccccc4)CC3)=NC2=O)o1	CHRM5 antagonist 38.1, M4 antag 81.9
O=C(Nc1ccc(Cl)cc1)c1csc(-c2ccccc2)n1	M4 PAM 34
COc1ccc(C2=NS(=O)(=O)N(C)C(C(=O)N(C)Cc3ccccc3)=C2)cc1OC	none
CC(C)(C)C(=O)Nc1ccc(Sc2ccc([N+](=O)[O-])cc2)cc1	CHRM5 antagonist 43
CCOC1=C2[C@@H](CN(S(=O)(=O)c3ccccc3C)[C@H]2c2ccc(Cl)cc2)[C@H]2C(=O)N(c3ccccc3)C(=O)[C@H]2C1	none
Cc1nn(C)c(C)c1CN(Cc1nc(CCC(C)C)no1)C(C)C	CHRM5 antagonist 31.6
COC(=O)CCCC1=CC2=CC(=O)C(C)(OC(=O)c3cccs3)C(=O)C2=CN1Cc1ccccc1 (stereo not given)	none
Cc1ccc(CC(=O)Nc2cccc(C(=O)Nc3c(C)n(C)n(-c4ccccc4)c3=O)c2)cc1C	none
Cc1ccc2c(c1C)NC(C(=O)O)C1CC=CC21 (stereo not given)	none
Cc1ccn2cc(CNS(=O)(=O)c3ccc4ccccc4c3)nc2c1	M4 antag 99.2
C=CCN(CC=C)C(=O)C1c2ccccc2Oc2ccccc21	none
O=C(O)C(Cc1c[nH]c2ccccc12)NS(=O)(=O)c1ccc(F)cc1 (stereo not given)	none
CCOc1cc(/C=C/C(=O)OCC(=O)NCc2ccco2)cc(Cl)c1OC	none
Cc1ccc2c(c1)NC(=O)[C@@]1(C)[C@@H](c3ccccc3)[C@H]3COc4ccccc4[C@@H]3N1C2=O	none
Cc1cc(OCC(=O)NCCc2ccc(Cl)cc2)c2c(C)cc(=O)oc2c1	M5 PAM 19.0
CN1CSC2=C(C#N)C(c3cccc(OCc4ccccc4)c3)CC(=O)N2C1 (stereo not given)	CHRM5 agonist 40
CCCCN1C(=N)N([C@@H](C)CN2CCC[C@H]2CN2C(N)=NC[C@@H]2Cc2ccccc2)C[C@H]1[C@H](C)CC	none
CCOC(=O)c1cnc2ccc(Br)cc2c1NCCO	M4 PAM 20
Cc1ccc(-c2nnc(CSc3nnc(C)s3)o2)cc1	M5 PAM 19
Cc1ccc(S(=O)c2ccc([N+](=O)[O-])c3nonc23)cc1 (stereo not given)	CHRM5 agonist 40
COc1ccc([C@@H]2CC=C(C(=O)O)[C@H](c3ccccc3F)N2S(=O)(=O)c2ccccc2C)cc1	M5 PAM 20.0
O=C(Nc1ccncc1)Nc1cccc(Cl)c1	CHRM5 antagonist 30.9
CN(CC(=O)Nc1ccc(N2CCOCC2)cc1)CC(=O)Nc1cccc(C#N)c1	M4 PAM 22.8
CC(=O)c1cn(CCOc2ccccc2C)c2ccccc12	CHRM5 antagonist 29
COc1cccc(S(=O)(=O)Nc2cccc(C(=O)N3CCOCC3)c2)c1	M4 antag 36
Cc1csc(=O)n1CCC(=O)OCC(=O)N(C)c1c(N)n(Cc2ccccc2)c(=O)[nH]c1=O	none
CC(=O)Oc1ccc(C(=O)c2ccccc2)c(OC(C)=O)c1	none
Cc1ccccc1C(=O)NCC(=O)NNC(=O)CCN1CCN(c2ccccc2)CC1	none
CCOC(=O)C1(C)CCN1C(=O)CSc1ccccc1 (stereo not given)	none
Cn1c(Cc2ccccc2)nnc1SCC(=O)N1CCCCC1	M4 antag 95
O=C(CCNC(=O)N1CC(=O)Nc2ccccc21)NCCc1cccc(F)c1	none
Cc1nn(C(C)C(=O)NCC2CCCO2)c(C)c1[N+](=O)[O-] (stereo not given)	none
